Test [1] concerns the target T1, Retinoic acid receptor RXR-alpha (Homo sapiens, UniProt P19793).
T1 sequence (P19793 whole entry): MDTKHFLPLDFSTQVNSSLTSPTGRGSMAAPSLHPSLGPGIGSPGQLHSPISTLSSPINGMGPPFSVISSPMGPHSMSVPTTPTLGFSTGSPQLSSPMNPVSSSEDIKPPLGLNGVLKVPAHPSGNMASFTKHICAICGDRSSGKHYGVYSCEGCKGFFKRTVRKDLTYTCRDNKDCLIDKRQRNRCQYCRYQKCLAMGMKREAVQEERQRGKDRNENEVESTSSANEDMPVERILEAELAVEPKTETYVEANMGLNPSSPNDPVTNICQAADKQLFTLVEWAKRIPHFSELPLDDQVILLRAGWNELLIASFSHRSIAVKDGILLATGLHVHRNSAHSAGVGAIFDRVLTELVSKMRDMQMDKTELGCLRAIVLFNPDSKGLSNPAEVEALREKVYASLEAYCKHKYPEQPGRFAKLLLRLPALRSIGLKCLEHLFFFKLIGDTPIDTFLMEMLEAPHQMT
Briefly: Binding affinity for retinoid X receptor alpha (RXRalpha), using 9-cis-[3H]-retinoic acid. The method in brief:
(§1)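 Scintillation proximity binding assay; Ki from competition of 2.5 nM 9-cis-RA at RXRα and RARα, with test compound up to 10 µM.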

The target in test [2] is T2, Retinoic acid receptor alpha (Homo sapiens, UniProt P10276).
T2 sequence (P10276 whole entry): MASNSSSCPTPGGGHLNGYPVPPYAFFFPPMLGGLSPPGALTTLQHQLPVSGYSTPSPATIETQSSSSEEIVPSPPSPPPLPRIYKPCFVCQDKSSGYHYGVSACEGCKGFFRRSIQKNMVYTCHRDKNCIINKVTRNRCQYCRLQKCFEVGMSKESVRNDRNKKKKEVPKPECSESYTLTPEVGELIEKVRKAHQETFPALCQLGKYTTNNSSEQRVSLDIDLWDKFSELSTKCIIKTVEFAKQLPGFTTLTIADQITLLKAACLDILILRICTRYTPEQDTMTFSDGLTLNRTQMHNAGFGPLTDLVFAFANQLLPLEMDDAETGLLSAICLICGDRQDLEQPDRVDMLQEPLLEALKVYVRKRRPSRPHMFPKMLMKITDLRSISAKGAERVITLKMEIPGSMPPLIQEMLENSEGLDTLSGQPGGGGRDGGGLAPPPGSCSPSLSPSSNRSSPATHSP
The experiment in a line: Effective concentration for Retinoic acid receptor alpha activity in CV-1 cells. In kind it is functional, cell-based. The method, boiled down: (§2)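 CV-1 monkey kidney cells transiently transfected with a full-length hRXRα expression vector (RXRα) or a GAL4-hRARα vector (RARα), each with an RXRα- or RARα-responsive reporter gene construct. Top concentration 10 µM; EC50 calculated from the reporter response.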

Test [3] deals with T1, Retinoic acid receptor RXR-alpha. Briefly: Effective concentration for Retinoid X receptor alpha activity in CV-1 cells. The test is classed as functional, cell-based. The method, boiled down: as §2
Test [4] addresses T2, Retinoic acid receptor alpha. Briefly: Binding affinity for retinoic acid receptor alpha (RARalpha), using 9-cis-[3H]-retinoic acid. The method in brief:
as §1

The values below come from ChEMBL document CHEMBL1149144, “Structure-based design of potent retinoid X receptor alpha agonists” (J Med Chem, 2004).

In the case of `CC1(C)CCC(C)(C)c2cc(C3CCCc4oc(/C=C5/SC(=O)NC5=O)cc43)ccc21` (centres undefined), the values for the Ki in test [1] and in test [4] were 20 nM and above 1000 nM, respectively. In addition, the EC50 – broadly, the concentration that produces a half-maximal response – in test [2] is above 10000 nM; in test [3], 4 nM.
As to `CN1Cc2oc(/C=C/C(=O)O)cc2C(c2ccc3c(c2)C(C)(C)CCC3(C)C)C1` (centres undefined), the values for the Ki in test [1] and in test [4] were 79 nM and above 1000 nM, respectively. Also, it took 70 nM to reach a half-maximal effect in test [3] (EC50).
With `O=C1NC(=O)/C(=C/c2ccc(-c3cccc(Br)c3)o2)S1`, affinity in test [1] was put at a Ki of 1500 nM.
Turning to `O=C1NC(=O)/C(=C/c2ccc(-c3cccc(C(F)(F)F)c3)o2)S1`, in test [1], the Ki (in general, the dissociation constant of the complex between target and ligand, obtained from inhibition or displacement) was determined as 7400 nM.
For `CC1(C)CCC(C)(C)c2cc(C3CCCc4oc(/C=C/C(=O)O)cc43)ccc21` (stereo in doubt), the Ki in test [1] was 5 nM; in test [4], above 1000 nM. Further, the EC50 is above 10000 nM in test [2] and 5 nM in test [3].
Take `CC1(C)CCC(C)(C)c2cc(Cc3coc(/C=C/C(=O)O)c3)ccc21`: the Ki in test [1] was 138 nM; in test [4], above 1000 nM.
As for `CC1(C)CCC(C)(C)c2cc(C3CCCc4oc(/C=C/C(=O)O)cc43)ccc21` (stereo in doubt; 60), the Ki in test [1] was 90 nM; in test [4] it was above 1000 nM. The EC50 in test [2] was above 790 nM; in test [3], 97 nM.
As for `CC1(C)CCC(C)(C)c2cc(C3CCCc4oc(/C=C/C(=O)O)cc43)ccc21` (single isomer, unassigned), the Ki in test [1] is 200 nM; in test [4] it was above 1000 nM. Also, the EC50 in test [2] is above 10000 nM; in test [3] it was 40 nM.
As to `Cc1cc2c(cc1C1CCCc3oc(/C=C/C(=O)O)cc31)C(C)(C)CCC2(C)C` (centres undefined), the Ki was 40 nM in test [1] and above 1000 nM in test [4]. The EC50 in test [2] was above 10000 nM; in test [3], 29 nM.
As to `CC1(C)CCC(C)(C)c2cc(-c3ccc(/C=C/C(=O)O)o3)ccc21`, the values for the Ki in test [1] and in test [4] were above 1000 nM and 93 nM, respectively.
